# TMEM16A act – activators or potentiators of mouse TMEM16A chloride channel | Q8BHY3 | HEK293 TMEM16A/YFP-H148Q/I152L, iodide quench fluorescence; active compounds read low | B-score at 10 µM | 340,000 tested, 0.3% active | AID 623877;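 active means fluorescence-ratio B-score plate-corrected deviation score at least 3 library SD below zero, with starting fluorescence score within 5 deviations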;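 further: channel opened by trigger with iodide after compound preincubation; score built on the fluorescence ratio of max minus min over baseline; more negative score means more quench and so TMEM16A activation or potentiation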
# XBP1 UPR activ – activators of adaptive arm of unfolded protein response (XBP1); 330,000 tested, 0.33% active; activation, % at 20 µM; CHO-XBP1 luciferase reporter, IRE1-XBP1 UPR activation, luminescence; percent of tunicamycin response, DMSO as zero; AID 463104;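 active means versus positive control, 20 µM dose yields 30% or more activation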;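 further: 100% = tunicamycin at 10 µg/mL and 0% = DMSO only wells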
#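 Material – CHO cell line with stable XBP1 luciferase reporter · Buffer or medium – F12 plus 10% FBS · Compound – single point, 20 µM final compound, 1% DMSO · Schedule – 16-18 h cell attachment at 37 °C, then 6 h compound exposure · Signal – Steady-Glo luminescence read · Benchmarks – high control tunicamycin 10 µg/mL final, low control DMSO vehicle only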
# CHOP inh – inhibitors of CHOP induction in ER stress response; AID 2732; CHO-K1 CHOP-promoter luciferase, tunicamycin-induced, 15-18 h; inhibition, % at 10 µM; 220,000 tested, 3.8% active;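 active means compounds that reduced the stress-induced luciferase reporter signal by more than about 70% of percent inhibition, limit read from the data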;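 further: 0% = tunicamycin plus vehicle and 100% = wells without tunicamycin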
# Lipid droplet – hepatic lipid droplet formation modulation; AML12 mouse hepatocytes, oleate lipid droplets, BODIPY imaging; inhibition, % at 6.5 µM; 240,000 tested, 0.4% active;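 active means lipid droplet intensity inhibited by at least 50%, with more than 500 cells counted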
#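 Assay system: AML12 hepatocytes (mouse) / Also added: 100 µM oleic acid challenge / Times: overnight treatment with compound plus oleate / Detection: high-content imaging of BODIPY-stained droplets and DAPI nuclei / Evaluation: % inhibition of lipid droplet signal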
# CHOP UPR activ – activators of apoptotic arm of unfolded protein response (CHOP); CHO-CHOP luciferase reporter, UPR activation, luminescence; percent of tunicamycin response over DMSO baseline; activation, % at 10 µM; 330,000 tested, 0.34% active; AID 449763;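 active means at 10 µM dose, activation of 40% or more, normalized to positive control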;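 further: 100% = tunicamycin at 10 µg/mL and 0% = DMSO alone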
#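 Dosing – one dose, 10 µM in 0.5% DMSO · System – CHO-CHOP cells, stable luciferase reporter of PERK-eIF2a-CHOP signalling · Input – 500 cells/well · Control set – tunicamycin 10 µg/mL final as positive, DMSO-only wells as negative · Timing – 6 h compound treatment, 37 °C · Measure – % activation vs tunicamycin · Technique – luminescence read with Steady-Glo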
# TMEM16A inh – inhibitors of mouse TMEM16A calcium-activated chloride channel | Q8BHY3 | HEK293 TMEM16A/YFP iodide influx fluorescence, ionomycin | normalized B-score (activity score, 25-100; higher = stronger inhibition) at 10 µM | 310,000 tested, 1.2% active;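 active means ratio plate-corrected score three or more library SD toward inhibition, starting fluorescence score within five deviations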;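 further: score derived from kinetic fluorescence span divided by baseline fluorescence per well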
# * = called active by the depositor; i = inactive; . = not tested or not shown. This is a sample that favours compounds with a hit; in the whole collection about 4.2% have one here.
SMILES,TMEM16A act,XBP1 UPR activ,CHOP inh,Lipid droplet,CHOP UPR activ,TMEM16A inh
CN(C)S(=O)(=O)NC(=O)C1=C(N2CCCC2)COC1=O,i,1.5,.,.,-1.3,.
CCCc1ccc(Oc2coc3cc(OCC(=O)Nc4ccccc4C)ccc3c2=O)cc1,-5.17*,-0.3,22.1,-6.9,0.0,i
Cc1ccc2c(C(=O)CN3CCSCC3)c(C)[nH]c2c1,i,-4.1,48.5,2.1,2.3,i
COCCNC(=S)N(CCc1c(C)[nH]c2ccc(F)cc12)Cc1cccs1,i,0.3,40.1,-0.6,0.1,i
Cc1ccc(NC(=O)CCC(=O)OCC(=O)c2ccc(-c3ccccc3)cc2)cc1,i,-1.5,85.1*,1.1,-2.0,i
CCN(CC)S(=O)(=O)c1cc(NS(=O)(=O)c2c(Cl)cccc2Cl)ccc1C,i,0.9,9.9,-25.0,0.2,i
Cc1cc(NC(=O)CCCSc2nc(-c3ccco3)cc(C(F)(F)F)n2)no1,i,2.0,87.9*,-4.7,-1.9,i
CCC(Oc1ccccc1)C(=O)Nc1ncc([N+](=O)[O-])s1 (centres undefined),i,-0.4,12.8,8.4,-2.6,25*
O=C(NC1CCCCC1)C1CCC(=O)N(Cc2cccc(C(F)(F)F)c2)C1 (centres undefined),i,-1.2,.,-4.0,2.8,i
O=S(=O)(Nc1ncnc2sc3c(c12)CCC3)c1ccc2ccccc2c1,i,2.2,23.6,-19.5,-3.1,100*
Cc1ccc(-c2cn(S(=O)(=O)c3ccc(C)cc3)nc2N)cc1,i,-3.0,79.4*,5.9,-1.4,i
C=CCCCN(Cc1ccccc1)S(=O)(=O)c1ccccc1Br,-6.15*,-0.8,26.5,-23.6,-0.3,25*
COc1ccc(-c2nc(N)ncc2Oc2ccccc2Br)c(O)c1,i,-0.5,87.7*,.,-1.3,i
CCOC(=O)c1c(NC(=O)CSc2nnc(-c3c[nH]c4ccccc34)n2C)sc2c1CCCC2,-21.5*,0.2,15.6,-5.8,-0.5,i
CC(NC(=O)c1cc2cc(Br)ccc2oc1=N)c1ccccc1 (centres undefined),i,3.8,.,0.7,9.2,25*
COc1cccc(-c2csc(N3CCN(CC(=O)NNC(=O)c4ccco4)CC3)n2)c1,i,5.2,20.8,16.7,0.8,i
S=C(Nc1ccccc1Oc1ccccc1)Nc1cccc(Cl)c1Cl,i,.,34.8,11.2,.,i
CCOC(=O)C1=C(NC(=S)NC(=O)c2ccccc2)c2ccccc2CC1(C)CC (centres undefined),i,0.2,47.7,-15.7,4.5,i
CCOc1cc(C2c3c(oc4cc(C)c(Cl)cc4c3=O)C(=O)N2Cc2ccco2)ccc1O (centres undefined),i,8.9,95.8*,.,7.1,i
N#C/C(=C\Nc1ccc2cn[nH]c2c1)c1nc(-c2ccccc2)cs1,i,.,-66.2,9.2,.,.
COc1ccc(/C=C2\N=C(SC)SC2=O)cc1OC,i,3.4,79.5*,.,0.1,i
COc1ccc(NC(=O)c2cccc(N3C(=O)C4C5C=CC(C5)C4C3=O)c2)cc1 (centres undefined),i,-2.1,.,-2.3,3.1,i
O=C(O)COc1ccc(/C=N/n2cnc3scc(-c4cccs4)c3c2=O)cc1,i,.,-6.3,3.5,.,i
CNC(=O)N(O)C1N(/N=C/c2ccc(C)cc2)C(=S)SC1(C)C (centres undefined),i,-4.0,.,12.9,-1.6,i
Cc1ccc(NC(=O)CSc2nnc(-c3ccccc3C)o2)cc1C,i,1.8,70.1*,.,0.5,i
SMILES,TMEM16A act,XBP1 UPR activ,CHOP inh,Lipid droplet,CHOP UPR activ,TMEM16A inh
CCc1ccc(C(=O)Nc2cc3c(cc2Cl)OCCCO3)cc1,i,2.3,16.3,.,6.2,i
O=C(COc1ccc(C(=O)Nc2ccc(Cl)cc2)cc1)NCc1ccccc1,i,-0.7,77.5*,-4.6,-0.1,i
COc1cc(C(=S)N2CCOCC2)ccc1OC(=O)c1ccc(Br)cc1,i,-0.2,.,2.3,9.1,i
CC1=C(C(=O)OCc2ccccc2)C(c2ccc([N+](=O)[O-])cc2)NC(=O)N1CCCCCC(=O)O (centres undefined),i,1.5,-5.0,-1.7,2.9,i
Cc1cnc(NC(=O)c2cc3c(C)nn(-c4ccccc4)c3s2)s1,i,5.8,86.5*,4.2,0.3,i
Cc1ccc(NC(=O)CSc2nc3c(c(=O)[nH]2)CN(Cc2ccc(F)cc2)CC3)cc1C,-11.9*,-1.6,15.9,-30.9,-0.4,i
N/C(=N\OC(=O)COc1ccc2ccccc2c1Br)c1cccnc1,.,-0.3,-10.0,-11.4,1.5,25*
CSC1=C(C#N)C(c2ccc(C(C)C)cc2)CC(=O)N1 (centres undefined),i,0.9,72.9*,.,-0.8,i
NNc1nc2sc3c(c2c(=O)[nH]1)CCc1ccccc1-3,i,-0.7,6.7,7.4,-2.0,i
Cc1cc(Oc2ccccc2)nc(-c2ccccc2)n1,i,3.1,77.9*,.,0.3,i
CC(OC(=O)c1cccc(S(=O)(=O)N2CCCCCC2)c1)C(=O)Nc1ccc(S(N)(=O)=O)cc1 (centres undefined),i,-2.0,.,.,-1.0,i
O=C1C=C(NC2=CC3OC(c4ccccc4)OCC3OC2=O)CCC1 (centres undefined),i,.,95.3*,-4.5,.,i
COc1ccccc1/C=N/NC(=O)C(=O)N1CCN(c2ccccc2OC)CC1,i,-3.1,-21.4,33.9,-0.5,i
O=S(=O)(NCCSc1ccccc1)c1ccc(F)cc1,i,-3.3,90.9*,-3.8,-2.1,i
O=C(c1ccccc1Br)N(Cc1ccccc1)c1ccccc1,i,-0.4,.,-18.2,-0.8,i
O=C(c1ccccc1)N1CCN(CC(O)Cn2ccc3ccccc32)CC1 (centres undefined),i,-2.4,44.0,23.3,-0.7,i
COc1ccc(CN2CCCC(C(=O)Nc3cccc(-n4cnnn4)c3)C2)c(C)c1C (centres undefined),i,-2.3,.,-37.2,-1.7,i
O=C(CCN1C(=O)/C(=C\C=C\c2ccccc2)SC1=S)Nc1cccc(C(=O)O)c1,i,0.4,.,-12.9,2.3,i
Cc1ccnc2nc(C(=O)Nc3ccc(N4CCOCC4)cc3)nn12,-11.4*,-0.2,42.0,-5.2,-0.9,i
CCOc1ccc(C2CC(=O)NC(SC)=C2C#N)cc1 (centres undefined),i,0.0,33.5,.,-0.4,i
COCCNC(=S)N1CCN(c2ccc(Cl)cc2)CC1,i,-1.3,11.8,-0.7,-1.6,i

# High-throughput results deposited in PubChem BioAssay by several laboratories.
